According to ChEMBL document CHEMBL1136991, “Novel potent BRAF inhibitors: toward 1 nM compounds through optimization of the central phenyl ring” (J Med Chem, 2009):

Tests used:
[1] = Growth inhibition of human WM266.4 cells expressing BRAF V600E mutant after 5 days by SRB assay; format: functional; settings: WM 266-4, 120 h
In short: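 WM266.4 human melanoma cells, which are driven by mutant BRAF, were assayed for proliferation by sulforhodamine B (SRB) staining; the value is a GI50.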

[2] = target: Calcium/calmodulin-dependent protein kinase kinase 2 (Homo sapiens) (UniProt Q96RR4); test: Inhibition of CAMKKb at 1 uM relative to control
[3] = target: RAC-beta serine/threonine-protein kinase (Homo sapiens) (UniProt P31751); test: Inhibition of PKBbeta at 1 uM relative to control
Chain of RAC-beta serine/threonine-protein kinase (Homo sapiens) (P31751 whole entry): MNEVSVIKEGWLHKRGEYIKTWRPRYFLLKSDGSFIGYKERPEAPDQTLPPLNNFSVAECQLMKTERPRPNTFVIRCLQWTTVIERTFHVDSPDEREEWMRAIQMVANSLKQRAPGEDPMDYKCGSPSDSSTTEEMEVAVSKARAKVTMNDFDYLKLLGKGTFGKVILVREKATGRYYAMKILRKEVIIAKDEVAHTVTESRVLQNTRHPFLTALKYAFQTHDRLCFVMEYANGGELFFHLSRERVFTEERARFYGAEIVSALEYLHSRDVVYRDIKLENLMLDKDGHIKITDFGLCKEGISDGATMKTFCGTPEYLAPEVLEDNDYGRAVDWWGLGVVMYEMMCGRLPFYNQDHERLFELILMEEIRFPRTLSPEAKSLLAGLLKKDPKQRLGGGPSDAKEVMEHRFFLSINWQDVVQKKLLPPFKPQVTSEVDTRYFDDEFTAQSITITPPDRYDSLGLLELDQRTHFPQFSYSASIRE

[4] = target: Myosin light chain kinase, smooth muscle (Homo sapiens) (UniProt Q15746); test: Inhibition of smooth muscle MLCK at 1 uM relative to control; format: tissue-based; settings: Muscle tissue
Chain of Myosin light chain kinase, smooth muscle (Homo sapiens) (Q15746 whole entry): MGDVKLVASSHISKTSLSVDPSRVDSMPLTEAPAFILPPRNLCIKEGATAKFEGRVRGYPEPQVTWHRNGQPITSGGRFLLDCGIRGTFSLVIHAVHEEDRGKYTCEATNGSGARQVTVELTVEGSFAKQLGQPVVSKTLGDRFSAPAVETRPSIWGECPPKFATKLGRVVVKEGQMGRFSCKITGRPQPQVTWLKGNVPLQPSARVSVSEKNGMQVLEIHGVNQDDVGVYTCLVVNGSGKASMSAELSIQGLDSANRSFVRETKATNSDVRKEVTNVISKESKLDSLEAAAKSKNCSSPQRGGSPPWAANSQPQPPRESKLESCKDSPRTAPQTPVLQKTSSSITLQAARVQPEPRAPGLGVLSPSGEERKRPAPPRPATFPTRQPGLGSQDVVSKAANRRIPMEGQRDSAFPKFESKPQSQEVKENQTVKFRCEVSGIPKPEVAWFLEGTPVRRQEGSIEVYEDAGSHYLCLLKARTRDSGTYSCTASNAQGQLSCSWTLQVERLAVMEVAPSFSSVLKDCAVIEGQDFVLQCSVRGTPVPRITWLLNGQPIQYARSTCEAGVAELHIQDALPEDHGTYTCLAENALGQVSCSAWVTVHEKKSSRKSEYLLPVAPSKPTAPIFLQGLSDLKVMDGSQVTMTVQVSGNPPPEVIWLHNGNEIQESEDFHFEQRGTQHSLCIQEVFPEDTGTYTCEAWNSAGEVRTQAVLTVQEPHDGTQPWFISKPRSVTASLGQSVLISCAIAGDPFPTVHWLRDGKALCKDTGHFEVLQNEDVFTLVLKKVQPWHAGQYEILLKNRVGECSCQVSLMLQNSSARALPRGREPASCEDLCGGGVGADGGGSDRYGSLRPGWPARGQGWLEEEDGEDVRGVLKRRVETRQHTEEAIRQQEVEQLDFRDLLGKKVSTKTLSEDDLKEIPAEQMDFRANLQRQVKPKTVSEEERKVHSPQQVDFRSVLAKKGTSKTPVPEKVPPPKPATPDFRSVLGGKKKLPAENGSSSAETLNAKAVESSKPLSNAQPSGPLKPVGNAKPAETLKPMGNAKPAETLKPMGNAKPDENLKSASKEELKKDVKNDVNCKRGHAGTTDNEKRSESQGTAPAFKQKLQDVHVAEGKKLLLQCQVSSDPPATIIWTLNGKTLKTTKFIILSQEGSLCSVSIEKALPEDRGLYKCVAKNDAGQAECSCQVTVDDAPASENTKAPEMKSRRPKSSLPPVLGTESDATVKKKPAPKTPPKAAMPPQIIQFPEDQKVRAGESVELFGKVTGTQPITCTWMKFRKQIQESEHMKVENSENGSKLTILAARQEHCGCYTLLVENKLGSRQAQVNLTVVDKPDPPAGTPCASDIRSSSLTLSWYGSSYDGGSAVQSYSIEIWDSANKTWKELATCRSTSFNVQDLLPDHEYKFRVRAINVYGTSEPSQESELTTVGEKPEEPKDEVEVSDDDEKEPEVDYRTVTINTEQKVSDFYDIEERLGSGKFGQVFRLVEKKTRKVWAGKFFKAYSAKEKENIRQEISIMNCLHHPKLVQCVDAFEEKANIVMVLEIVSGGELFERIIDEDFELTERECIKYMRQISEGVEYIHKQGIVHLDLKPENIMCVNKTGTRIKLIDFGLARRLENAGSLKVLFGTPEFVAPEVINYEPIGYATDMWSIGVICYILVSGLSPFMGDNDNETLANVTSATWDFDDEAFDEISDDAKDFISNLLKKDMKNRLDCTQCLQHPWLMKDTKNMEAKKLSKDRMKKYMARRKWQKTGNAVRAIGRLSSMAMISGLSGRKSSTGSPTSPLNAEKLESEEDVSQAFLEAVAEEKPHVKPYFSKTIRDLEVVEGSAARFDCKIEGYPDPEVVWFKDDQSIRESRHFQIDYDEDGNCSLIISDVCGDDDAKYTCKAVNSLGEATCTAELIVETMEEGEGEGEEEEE

[5] = target: T1, Mitogen-activated protein kinase 12 (Homo sapiens) (UniProt P53778); test: Inhibition of p38-gamma at 1 uM relative to control
T1 sequence (whole entry): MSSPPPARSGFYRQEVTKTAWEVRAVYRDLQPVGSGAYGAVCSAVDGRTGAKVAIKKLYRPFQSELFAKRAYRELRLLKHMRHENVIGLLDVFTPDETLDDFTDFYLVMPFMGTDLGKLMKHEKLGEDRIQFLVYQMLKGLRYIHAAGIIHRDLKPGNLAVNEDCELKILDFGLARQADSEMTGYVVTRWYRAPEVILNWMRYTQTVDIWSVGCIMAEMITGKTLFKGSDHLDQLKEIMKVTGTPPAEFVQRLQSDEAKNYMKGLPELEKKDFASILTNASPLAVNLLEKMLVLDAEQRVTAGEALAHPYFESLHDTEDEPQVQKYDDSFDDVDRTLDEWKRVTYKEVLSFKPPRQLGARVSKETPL

[6] = target: MAP kinase-activated protein kinase 2 (Homo sapiens) (UniProt P49137); test: Inhibition of MAPKAP-K2 at 1 uM relative to control
[7] = target: MAP kinase-interacting serine/threonine-protein kinase 1 (Homo sapiens) (UniProt Q9BUB5); test: Inhibition of MNK1 at 1 uM relative to control
Chain of MAP kinase-interacting serine/threonine-protein kinase 1 (Homo sapiens) (Q9BUB5 whole entry, looked up): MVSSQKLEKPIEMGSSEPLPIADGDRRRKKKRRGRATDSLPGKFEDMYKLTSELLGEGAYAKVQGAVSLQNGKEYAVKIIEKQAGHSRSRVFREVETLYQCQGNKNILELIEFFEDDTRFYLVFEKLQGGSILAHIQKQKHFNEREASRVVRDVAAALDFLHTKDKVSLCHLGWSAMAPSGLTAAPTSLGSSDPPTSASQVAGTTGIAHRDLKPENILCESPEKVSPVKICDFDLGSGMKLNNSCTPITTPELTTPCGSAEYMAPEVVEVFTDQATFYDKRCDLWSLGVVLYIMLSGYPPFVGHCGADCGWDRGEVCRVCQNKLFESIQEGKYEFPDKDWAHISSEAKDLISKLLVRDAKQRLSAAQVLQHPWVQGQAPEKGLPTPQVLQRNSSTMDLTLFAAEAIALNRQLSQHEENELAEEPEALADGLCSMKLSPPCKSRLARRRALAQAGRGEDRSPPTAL

[8] = target: Serine/threonine-protein kinase PLK1 (Homo sapiens) (UniProt P53350); test: Inhibition of okadaic acid activated PLK1 at 1 uM relative to control
Chain of Serine/threonine-protein kinase PLK1 (Homo sapiens) (P53350 whole entry): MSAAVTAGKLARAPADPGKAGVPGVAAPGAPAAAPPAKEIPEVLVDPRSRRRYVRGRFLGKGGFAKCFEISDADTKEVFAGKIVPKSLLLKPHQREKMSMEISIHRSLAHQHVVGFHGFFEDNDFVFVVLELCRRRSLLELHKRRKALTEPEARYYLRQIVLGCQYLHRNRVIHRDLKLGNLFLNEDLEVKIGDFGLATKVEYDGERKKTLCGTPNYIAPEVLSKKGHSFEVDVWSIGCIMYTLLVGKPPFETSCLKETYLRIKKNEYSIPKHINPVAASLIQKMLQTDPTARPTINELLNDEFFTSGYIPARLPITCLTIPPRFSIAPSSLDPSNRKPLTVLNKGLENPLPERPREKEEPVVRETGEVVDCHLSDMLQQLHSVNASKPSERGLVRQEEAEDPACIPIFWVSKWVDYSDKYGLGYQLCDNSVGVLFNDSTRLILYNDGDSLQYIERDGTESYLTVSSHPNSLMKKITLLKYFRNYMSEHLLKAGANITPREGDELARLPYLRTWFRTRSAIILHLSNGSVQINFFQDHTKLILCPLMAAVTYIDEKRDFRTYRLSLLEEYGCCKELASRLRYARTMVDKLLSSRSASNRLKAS

[9] = target: Serine/threonine-protein kinase Nek6 (Homo sapiens) (UniProt Q9HC98); test: Inhibition of NEK6 at 1 uM relative to control
Chain of Serine/threonine-protein kinase Nek6 (Homo sapiens) (Q9HC98 whole entry): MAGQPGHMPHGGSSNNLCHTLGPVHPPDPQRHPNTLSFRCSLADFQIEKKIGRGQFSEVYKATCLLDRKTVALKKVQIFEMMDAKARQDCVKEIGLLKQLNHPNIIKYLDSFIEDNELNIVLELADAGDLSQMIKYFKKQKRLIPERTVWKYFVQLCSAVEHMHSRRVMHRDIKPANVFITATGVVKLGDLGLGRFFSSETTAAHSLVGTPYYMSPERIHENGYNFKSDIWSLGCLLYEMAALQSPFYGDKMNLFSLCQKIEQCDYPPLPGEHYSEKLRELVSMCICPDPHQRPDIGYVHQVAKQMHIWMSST

[10] = target: Maternal embryonic leucine zipper kinase (Homo sapiens) (UniProt Q14680); test: Inhibition of MELK at 1 uM relative to control
Chain of Maternal embryonic leucine zipper kinase (Homo sapiens) (Q14680 whole entry, looked up): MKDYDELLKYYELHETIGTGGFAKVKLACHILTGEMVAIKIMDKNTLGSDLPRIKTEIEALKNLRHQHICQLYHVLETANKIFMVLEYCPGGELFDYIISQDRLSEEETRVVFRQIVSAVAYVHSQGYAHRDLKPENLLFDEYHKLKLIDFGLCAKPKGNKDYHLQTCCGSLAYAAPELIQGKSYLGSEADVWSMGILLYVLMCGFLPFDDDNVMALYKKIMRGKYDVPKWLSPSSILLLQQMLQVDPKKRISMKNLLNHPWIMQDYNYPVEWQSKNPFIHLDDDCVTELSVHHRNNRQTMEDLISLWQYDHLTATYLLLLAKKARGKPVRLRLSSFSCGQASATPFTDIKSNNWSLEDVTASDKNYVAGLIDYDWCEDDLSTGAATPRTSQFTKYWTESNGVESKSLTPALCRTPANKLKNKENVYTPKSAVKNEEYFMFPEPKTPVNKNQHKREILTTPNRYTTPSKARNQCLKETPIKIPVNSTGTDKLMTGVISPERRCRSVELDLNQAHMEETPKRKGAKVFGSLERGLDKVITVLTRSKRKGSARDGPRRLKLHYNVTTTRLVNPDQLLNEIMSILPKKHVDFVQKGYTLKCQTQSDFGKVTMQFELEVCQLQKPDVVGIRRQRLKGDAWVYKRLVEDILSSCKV

[11] = target: T2, 5'-AMP-activated protein kinase subunit beta-1 (Homo sapiens) (UniProt Q9Y478); test: Inhibition of AMPK at 1 uM relative to control
T2 sequence (whole entry): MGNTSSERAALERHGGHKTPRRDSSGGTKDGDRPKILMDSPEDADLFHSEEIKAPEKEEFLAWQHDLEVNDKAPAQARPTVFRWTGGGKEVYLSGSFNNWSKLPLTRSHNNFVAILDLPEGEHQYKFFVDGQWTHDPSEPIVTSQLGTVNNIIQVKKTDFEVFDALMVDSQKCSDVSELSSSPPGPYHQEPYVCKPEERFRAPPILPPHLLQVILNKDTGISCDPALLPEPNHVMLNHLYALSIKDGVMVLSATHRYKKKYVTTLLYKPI

[12] = target: Serine/threonine-protein kinase N2 (Homo sapiens) (UniProt Q16513); test: Inhibition of PRK2 at 1 uM relative to control
[13] = target: T3, Dual specificity tyrosine-phosphorylation-regulated kinase 2 (Homo sapiens) (UniProt Q92630); test: Inhibition of DYRK2 at 1 uM relative to control
T3 sequence (whole entry): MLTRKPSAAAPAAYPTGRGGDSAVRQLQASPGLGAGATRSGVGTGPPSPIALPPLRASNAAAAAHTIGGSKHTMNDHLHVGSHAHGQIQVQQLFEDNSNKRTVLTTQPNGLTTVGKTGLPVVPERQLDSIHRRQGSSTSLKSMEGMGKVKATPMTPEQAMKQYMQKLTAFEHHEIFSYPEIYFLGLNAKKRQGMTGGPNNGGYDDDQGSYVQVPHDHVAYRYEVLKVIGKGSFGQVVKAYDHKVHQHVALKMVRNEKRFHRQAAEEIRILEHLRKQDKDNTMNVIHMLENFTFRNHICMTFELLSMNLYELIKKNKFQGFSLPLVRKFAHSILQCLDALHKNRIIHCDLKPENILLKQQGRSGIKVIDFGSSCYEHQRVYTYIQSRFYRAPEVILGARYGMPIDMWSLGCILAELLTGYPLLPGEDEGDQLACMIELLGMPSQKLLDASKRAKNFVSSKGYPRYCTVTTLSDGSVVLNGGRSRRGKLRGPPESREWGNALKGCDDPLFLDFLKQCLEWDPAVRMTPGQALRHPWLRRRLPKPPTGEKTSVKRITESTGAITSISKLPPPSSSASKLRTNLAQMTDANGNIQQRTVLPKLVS

[14] = target: T4, Serine/threonine-protein kinase 3 (Homo sapiens) (UniProt Q13188); test: Inhibition of MST2 at 1 uM relative to control
T4 sequence (whole entry): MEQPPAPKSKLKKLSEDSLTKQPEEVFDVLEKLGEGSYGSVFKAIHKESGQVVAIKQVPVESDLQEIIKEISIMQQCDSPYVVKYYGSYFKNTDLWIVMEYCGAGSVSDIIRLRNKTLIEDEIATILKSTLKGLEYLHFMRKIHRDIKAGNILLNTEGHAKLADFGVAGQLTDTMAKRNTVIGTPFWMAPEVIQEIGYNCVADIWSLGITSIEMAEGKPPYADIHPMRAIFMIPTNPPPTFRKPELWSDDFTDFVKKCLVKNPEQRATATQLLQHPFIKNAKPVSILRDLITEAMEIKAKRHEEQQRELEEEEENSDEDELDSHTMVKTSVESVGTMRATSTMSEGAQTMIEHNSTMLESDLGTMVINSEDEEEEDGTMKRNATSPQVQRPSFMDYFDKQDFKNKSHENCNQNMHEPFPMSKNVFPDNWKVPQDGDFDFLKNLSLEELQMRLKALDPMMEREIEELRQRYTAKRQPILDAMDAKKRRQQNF

[15] = target: Calcium/calmodulin-dependent protein kinase type 1 (Homo sapiens) (UniProt Q14012); test: Inhibition of CAMK1 at 1 uM relative to control
Chain of Calcium/calmodulin-dependent protein kinase type 1 (Homo sapiens) (Q14012 whole entry, looked up): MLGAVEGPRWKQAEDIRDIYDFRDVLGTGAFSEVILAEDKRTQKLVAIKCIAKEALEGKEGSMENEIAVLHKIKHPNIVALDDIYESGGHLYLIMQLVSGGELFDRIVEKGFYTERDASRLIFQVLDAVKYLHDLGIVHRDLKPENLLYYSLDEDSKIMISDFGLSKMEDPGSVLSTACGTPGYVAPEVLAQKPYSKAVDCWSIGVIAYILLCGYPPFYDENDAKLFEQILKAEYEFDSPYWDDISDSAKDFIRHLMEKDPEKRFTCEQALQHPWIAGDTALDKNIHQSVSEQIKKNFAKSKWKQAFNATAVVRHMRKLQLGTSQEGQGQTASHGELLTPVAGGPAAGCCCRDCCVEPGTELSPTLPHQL

Row | Structure (SMILES) | GI50 [1] [µM] | residual activity [2] [%] | residual activity [3] [%] | residual activity [4] [%] | residual activity [5] [%] | residual activity [6] [%] | residual activity [7] [%] | residual activity [8] [%] | residual activity [9] [%] | residual activity [10] [%] | residual activity [11] [%] | residual activity [12] [%] | residual activity [13] [%] | residual activity [14] [%] | residual activity [15] [%]
1 | CSc1cc(Oc2ccnc3[nH]c(=O)[nH]c23)ccc1NC(=O)Nc1cccc(C(F)(F)F)c1 | 1.06 | 50 | 100 | 100 | 50 | 100 | 100 | 100 | 100 | 100 | 100 | 100 | 100 | 75 | < 25
2 | O=C(Nc1cc(C(F)(F)F)ccc1F)Nc1ccc(Oc2ccnc3[nH]c(=O)[nH]c23)c2ccccc12 | 0.29 | 100 | 100 | 100 | 50 | 100 | 100 | 100 | 100 | 100 | 100 | 100 | 100 | 100 | < 25
3 | CC(C)(C)c1cccc(NC(=O)Nc2ccc(Oc3ccnc4[nH]c(=O)[nH]c34)c3ccccc23)c1 | 3.9 | 75 | 75 | 75 | < 25 | 75 | 75 | 75 | 75 | 75 | 75 | 100 | 100 | 75 | 75
